# The entries come from a sample that favours hits as a whole.
# KDM4C inh = KDM4C (human) demethylase inhibition | Q9H3R0 | GST-KDM4C 2-372, H3K9me3 peptide, LANCE TR-FRET | inhibition, % at 12.5 µM | 96,000 compounds, 0.15% hits;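 active = mean replicate inhibition above about 25%, with at least 55% of replicates also reaching it, limit read from the data, passing the limit was not always enough; inconclusive = only one of those two conditions met; inactive = neither condition met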
#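 Assay system: GST-GASC-1 enzyme fragment 2-372 | Amount: 10 nM enzyme | Medium: HEPES buffer, pH 7.5, plus ascorbate | Reagent: H3K9me3 peptide substrate, Fe(II), 2-oxoglutarate | Doses: Single-point compound screen | Incubation: 30 min demethylation and 1 h detection at room temperature | Measured by: LANCE TR-FRET, excitation 340 nm, emissions 618 and 671 nm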
# IDH1 R132H inh = inhibitors of human IDH1 R132H | O75874 | IDH1 R132H reductase, diaphorase/resazurin fluorescence, 60 min | inhibition, % at 10 µM | 70,000 compounds, 0.18% hits; in the data active = inhibition above about 34%; inconclusive = no clear call, values can overlap the other calls; inactive = below about 11%;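 note: 0% = DMSO and 100% = no enzyme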
# Target sequence (O75874 whole entry R132H): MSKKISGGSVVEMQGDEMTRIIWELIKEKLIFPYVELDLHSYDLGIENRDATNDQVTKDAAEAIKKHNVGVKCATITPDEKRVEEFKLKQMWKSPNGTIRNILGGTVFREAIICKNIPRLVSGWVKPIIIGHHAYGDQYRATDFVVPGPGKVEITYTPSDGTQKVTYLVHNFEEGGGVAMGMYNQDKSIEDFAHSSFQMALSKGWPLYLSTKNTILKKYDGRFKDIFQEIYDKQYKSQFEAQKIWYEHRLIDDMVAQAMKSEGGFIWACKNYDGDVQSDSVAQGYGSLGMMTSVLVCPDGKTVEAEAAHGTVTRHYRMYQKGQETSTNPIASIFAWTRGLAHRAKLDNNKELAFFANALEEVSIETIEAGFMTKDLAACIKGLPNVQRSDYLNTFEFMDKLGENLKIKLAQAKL
# Starred values were filed as active, the others as inactive; u = inconclusive; x = no result given.
SMILES,KDM4C inh,IDH1 R132H inh
COc1cccc(S(=O)(=O)Nc2ccc3c(c2)[C@@H]2C[C@H](CC(=O)O)O[C@@H](CO)[C@@H]2O3)c1,-1,0
C[C@@H]1CN([C@@H](C)CO)C(=O)c2c(c3ccccc3n2C)-c2ccccc2CO[C@@H]1CN(C)Cc1ccncc1,0,47*
CC(C)CC#Cc1ccc2c(c1)O[C@H](CN(C)C(=O)c1cccnc1)[C@@H](C)CN([C@@H](C)CO)S2(=O)=O,3,0
CC(C)CC#Cc1ccc([C@@H]2[C@@H](CO)N3CCCCN(S(=O)(=O)c4ccc(F)cc4)C[C@H]23)cc1,-2,x
CO[C@H]1CN(C)C(=O)c2ccc(NS(=O)(=O)c3cccc(Cl)c3)cc2OC[C@@H](C)NC[C@@H]1C,0,0
CN(C)c1ccc2c(c1)[C@@H]1C[C@@H](CC(=O)N3CCCCC3)O[C@H](CO)[C@@H]1O2,24,x
COc1ccc(S(=O)(=O)NCC2CCCO2)cc1-c1nnc2c3ccccc3c(C)nn12 (stereo not drawn),x,-1
C[C@H]1CN([C@@H](C)CO)C(=O)c2cc(C#CCc3ccccc3)cnc2O[C@@H]1CN(C)Cc1ccc(C(=O)O)cc1,4,35*
Cc1noc(C)c1C(=O)n1cc2c(n1)-c1cc(F)ccc1SC2,x,-1
CC(Oc1ccc(Cl)cc1Cl)C(=O)Nc1cccc(Cl)c1N1CCOCC1 (stereo not drawn),x,0
O=C(Nc1ccc(S(=O)(=O)Nc2ncccn2)cc1)c1ccccc1Oc1ccccc1,x,0
Cc1ccc(C)c(NC(=O)Cn2cc([N+](=O)[O-])cn2)c1,x,0
Cc1ccc(S(=O)(=O)N(C)C[C@H]2Oc3cc(-c4cccc(F)c4)ccc3S(=O)(=O)N([C@@H](C)CO)C[C@@H]2C)cc1,45*,87*
O=C(NCC[C@H]1CC[C@@H](NC(=O)c2cccnc2)[C@@H](CO)O1)Nc1ccc(F)cc1,-1,0
O=C(CCCN1C(=O)c2cccc3cccc(c23)C1=O)Nc1ccccc1[N+](=O)[O-],x,-1
COc1ccccc1N1CCN(CC(=O)Nc2ccc([N+](=O)[O-])cc2C(=O)Nc2ccccc2F)CC1,x,0
COc1cc(C2NC(=O)NC(c3ccccc3)=C2C(=O)c2ccccc2)cc(Cl)c1OCC(N)=O (stereo not drawn),x,4
Cc1nn(C(C)C(=O)Nc2ccc(F)c(Cl)c2)c(C)c1[N+](=O)[O-] (stereo not drawn),x,1
C/C=C/c1ccc2c(c1)O[C@@H](CN(C)Cc1ccncc1)[C@@H](C)CN([C@@H](C)CO)S2(=O)=O,1,2
COc1ccccc1S(=O)(=O)N(C)C[C@H]1Oc2cc(C#CCC3CCCC3)ccc2S(=O)(=O)N([C@H](C)CO)C[C@H]1C,26*,x
O=C(CN1CCOCC1)NCC[C@H]1CC[C@H](NC(=O)Nc2ccc(F)cc2)[C@H](CO)O1,69*,73*
CO[C@H]1CN(C)C(=O)c2cc(NS(C)(=O)=O)ccc2OC[C@H](C)N(C(=O)CC2CC2)C[C@H]1C,14,45*
O=C(CN1CCOCC1)N[C@@H]1CC[C@H](CCNC(=O)Nc2cc(F)ccc2F)O[C@H]1CO,31*,12
COc1cccc(S(=O)(=O)Nc2ccc3c(c2)[C@H]2C[C@@H](CC(=O)O)O[C@H](CO)[C@H]2O3)c1,38*,72*
CCCC#Cc1ccc2c(c1)O[C@@H](CN(C)Cc1cccnc1)[C@@H](C)CN([C@@H](C)CO)S2(=O)=O,1,53*
SMILES,KDM4C inh,IDH1 R132H inh
Cc1c(C(=O)C2C(=O)C(=O)N(Cc3cccnc3)C2c2ccccn2)cnn1-c1ccccc1 (stereo not drawn),x,0
O=C(CCCCC(=O)N/N=C/c1cc(O)ccc1O)NO,x,88*
COc1ccc(C#Cc2cnc3c(c2)C(=O)N([C@H](C)CO)C[C@@H](C)[C@H](CN(C)C)O3)cc1,-1,0
CN(C)C(=O)C[C@H]1C[C@@H]2c3cc(N(C)C)ccc3O[C@@H]2[C@@H](CO)O1,33*,-13
CO[C@@H]1CN(C)C(=O)c2cc(NC(=O)c3cccc(F)c3)ccc2OC[C@H](C)N(C(C)=O)C[C@H]1C,65*,98*
COCC(=O)N(C)C[C@@H]1Oc2ncc(C#Cc3cccnc3)cc2C(=O)N([C@@H](C)CO)C[C@H]1C,37*,11
CN(C)c1ccc2c(c1)[C@@H]1C[C@H](CC(=O)O)O[C@@H](CO)[C@@H]1O2,14,-16
CCC(=O)Nc1ccc2c(c1)OC[C@H](C)N(CC1CCOCC1)C[C@@H](C)[C@H](OC)CN(C)C2=O,-1,0
COc1ccc(NC(=O)CCSc2nnc3scc(-c4ccc(C)cc4)n23)cc1,x,0
CN(C)CC(=O)N[C@H]1CC[C@H](CCn2cc(CN(C)C)nn2)O[C@H]1CO,92*,101*
CCn1c(SCC(=O)Nc2ccccc2C)nc2ccccc2c1=O,x,-1
COCCNC(=O)C[C@@H]1C[C@H]2c3cc(N(C)C)ccc3O[C@H]2[C@@H](CO)O1,u,-2
O=C(O)c1cc(N(Cc2ccccc2O)Cc2cc(O)ccc2O)ccc1O,x,41*
CCc1cccc(C)c1NC(=O)CSc1n[nH]c(-c2ccccc2Cl)n1,x,0
CCCNC(=O)C[C@@H]1C[C@H]2c3cc(NC(=O)CC4CC4)ccc3O[C@H]2[C@@H](CO)O1,0,0
O=C(N[C@@H]1CC[C@@H](CCNS(=O)(=O)Cc2ccccc2)O[C@@H]1CO)c1ccc2c(c1)OCO2,-1,0
COCCNC(=O)C[C@H]1C[C@@H]2c3cc(NC(=O)c4ccc5c(c4)OCO5)ccc3O[C@@H]2[C@@H](CO)O1,1,-3
CC(=O)N(C)C[C@@H]1Oc2cc(Br)ccc2S(=O)(=O)N([C@H](C)CO)C[C@@H]1C,0,x
Cc1ccccc1-c1nc(SCC(=O)Nc2ccc(F)c(Cl)c2)n[nH]1,x,0
COc1ccc(-c2nnc(SCC(=O)Nc3cccc(SC)c3)o2)cc1,x,0
COc1ccccc1S(=O)(=O)N(C)C[C@@H]1Oc2cc(C#CCC3CCCC3)ccc2S(=O)(=O)N([C@H](C)CO)C[C@@H]1C,0,0
COc1cc(Cl)c(C)cc1NC(=O)CSC1=C(C#N)C(c2ccccc2F)CC(=O)N1 (stereo not drawn),x,0
CCCN1[C@H](C(=O)N[C@@H](C)c2ccccc2)[C@@H](CO)[C@@H]2Cn3c(cccc3=O)[C@@H]21,38*,x
COc1ccc(CN=Cc2ccc(C(F)(F)F)cc2)cc1,x,0
CCOC(=O)c1c(NC(=O)c2nc3nc(C)cc(C(F)F)n3n2)sc2c1CCCC2,x,0
SMILES,KDM4C inh,IDH1 R132H inh
C/C=C/c1ccc2c(c1)O[C@H](CN(C)Cc1ccncc1)[C@@H](C)CN([C@H](C)CO)S2(=O)=O,1,42*
C[C@H](CO)N1C[C@H](C)[C@H](CN(C)Cc2ccncc2)Oc2c(NC(=O)c3nc4ccccc4s3)cccc2C1=O,1,x
Cc1cc(N)n(-c2ccc(Oc3ccccc3)cc2S(=O)(=O)O)n1,x,-1
COc1ccc(-c2ccc3c(c2)O[C@H](CN(C)C(=O)c2ccccc2F)[C@H](C)CN([C@H](C)CO)S3(=O)=O)cc1,45*,u
COC(=O)CCCCCCC(=O)N/N=C/c1cc(O)ccc1O,x,53*
O=S(=O)(Nc1nccs1)c1ccc(NS(=O)(=O)c2cc(Cl)ccc2Cl)cc1,x,39*
C[C@@H]1CN([C@H](C)CO)S(=O)(=O)c2ccc(C3=CCCCC3)cc2O[C@@H]1CN(C)Cc1cccnc1,-2,x
